MPTP block: permeability transition pore inhibition | isolated mouse mitochondria, Ca2+ swelling absorbance, 30 min | inhibition, % at 10 µM | 360,000 compounds, 1.4% hits;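 active = inhibition of 50% or more, scaled per plate between neutral and stimulator controls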;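 note: 0% = DMSO wells given calcium and 100% = 1 mM EGTA wells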
ADAM10 inh: ADAM10 inhibition, QFRET primary screen. recombinant ADAM10, EDANS/DABCYL FRET peptide cleavage, 3 h. 370,000 compounds, 0.62% hits. AID 720582. inhibition, % at 7 µM. O14672;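 active = inhibition above a per-campaign cutoff equal to the mean of compounds falling between control-based bounds plus 3 SD, cut at about 20% in these data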;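 note: 0% = DMSO wells while the 100% control is not disclosed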
Target sequence (O14672 214-748 limits assumed): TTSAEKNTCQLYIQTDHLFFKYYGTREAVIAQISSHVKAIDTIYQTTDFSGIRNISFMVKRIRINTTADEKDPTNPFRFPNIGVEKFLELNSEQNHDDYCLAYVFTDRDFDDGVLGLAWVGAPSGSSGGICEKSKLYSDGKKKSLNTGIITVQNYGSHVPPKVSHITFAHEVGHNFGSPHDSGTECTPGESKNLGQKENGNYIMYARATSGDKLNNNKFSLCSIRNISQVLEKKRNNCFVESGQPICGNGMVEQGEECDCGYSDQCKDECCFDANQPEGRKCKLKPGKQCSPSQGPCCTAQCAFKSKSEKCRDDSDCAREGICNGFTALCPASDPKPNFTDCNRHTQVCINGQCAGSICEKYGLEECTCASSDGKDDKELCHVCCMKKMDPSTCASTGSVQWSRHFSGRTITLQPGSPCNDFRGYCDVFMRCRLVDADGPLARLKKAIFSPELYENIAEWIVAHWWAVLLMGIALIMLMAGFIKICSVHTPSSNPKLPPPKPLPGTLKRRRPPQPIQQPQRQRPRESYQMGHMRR
MT1-MMP act inh: inhibitors of human MT1-MMP activation; P50281; HT1080 RFP-PRO-GFP cells, GFP/RFP ratio fluorescence, overnight; percent of plate control window, DMSO zero; GFP/RFP ratio change, % at 20 µM; 360,000 compounds, 0.061% hits; AID 651647;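 active = GFP/RFP ratio change of at least 30% with cell ATP level not reduced by more than half and red fluorescence within 50% of control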
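Test system: HT1080 cells expressing an RFP-PRO-GFP fluorescent reporter construct / Compound dosing: single-point 20 µM compound, 1% DMSO / Schedule: cells overnight before dosing, compound overnight, 37 °C, 5% CO2 / Evaluation: GFP/RFP fluorescence ratio / Control set: DMSO and RFP-L50D-GFP cell wells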
SKN-1 inh: C. elegans SKN-1 inhibition; C. elegans VP596 Pgst-4::GFP/RFP ratio, acrylamide-induced, 24 h; inhibition, % at 21.8 µM; 360,000 compounds, 0.49% hits; AID 624304;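 active = interference check ratio from 0.5 to 1.5 plus GFP to RFP signal ratio inhibition reaching or exceeding a fixed threshold, cut at about 30% in these data, passing the limit was not always enough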
GRIN3A LBD mod: modulators (binders) of human NR3A ligand-binding domain | NR3A LBD differential scanning fluorimetry, Tm shift; 0% = protein alone, 100% = glycine-bound protein | Tm shift relative to glycine control, % at 25 µM | 340,000 compounds, 2.5% hits | AID 1259313;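 active = melting temperature shift of at least 10% of the positive control shift, at one fixed dose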
ADAM17 inh: inhibits human ADAM17. P78536. recombinant ADAM17, EDANS/DABCYL FRET peptide cleavage. inhibition, % at 6.95 µM. 370,000 compounds, 0.83% hits. AID 720648;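 active = inhibition above the mean of compounds lying between control limits plus 3 SD, set per campaign, cut at about 8.5% in these data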;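 note: 0% = DMSO-only wells as the low control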
ADAM10 counter: inhibits human ADAM10 in ADAM17 exosite counter-screen | AID 743256 | 2,900 compounds, 47% hits | recombinant ADAM10, EDANS/DABCYL FRET peptide cleavage, 3 h | shares compounds with ADAM17 inh | inhibition, % at 6.95 µM;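 active = mean inhibition over the triplicate runs exceeds the activity threshold set in the earlier primary screen, cut at about 20% in these data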;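 note: 0% = DMSO wells and 100% = marimastat wells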
ADAM17 confirm: human ADAM17 inhibition, confirmation. recombinant ADAM17, EDANS/DABCYL QFRET peptide cleavage. inhibition, % at 6.95 µM. shares compounds with ADAM17 inh. 2,900 compounds, 65% hits. AID 743257;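 active = mean inhibition across replicates above the hit cutoff set in the primary screen, cut at about 8.5% in these data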;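 note: 0% = DMSO wells and 100% = marimastat wells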
An asterisk follows results filed as active; / = not tested or not shown. Rows were chosen to be rich in hits. Some 4.7% of all compounds tested hit in one or more screens of this group.

SMILES	MPTP block	ADAM10 inh	MT1-MMP act inh	SKN-1 inh	GRIN3A LBD mod	ADAM17 inh	ADAM10 counter	ADAM17 confirm
CC(=O)Nc1ccc(NC(=O)c2cc[n+]([O-])cc2)cc1	0.7	-2.1	-3.6	3.4	2.4	-1.2	/	/
CCCCSc1nc(C)cc(SCC(=O)N/N=C/c2cccc(OC)c2O)n1	20.7	11.0	-7.6	-9.4	2.5	13.9*	1.6	8.3
Fc1ccc(Cn2c(SCc3ccc(F)c(C(F)(F)F)c3)nnc2C(F)(F)F)cc1	-2.7	15.9	/	14.3	-10.3	8.8*	37.1*	16.9*
FC(F)(F)c1cnc2c(c1)[nH]c(=S)n2-c1ccc(Cl)cc1	10.2	-2.7	-1.1	5.2	2.2	-6.7	/	/
CCNc1ccc2noc3c2c1C(=O)c1ccccc1-3	9.5	6.3	-99.6	54.0	-513.2	9.0*	-2.5	5.3
Cc1ccccc1NC(=O)c1[nH]cnc1C(=O)NN	-0.4	7.0	1.0	4.5	-0.3	13.0*	-1.9	-0.1
Cc1ccc(NC(NC(=O)c2cccs2)C(Cl)(Cl)Cl)cc1 (configuration not stated)	7.6	8.9	4.1	5.3	-1.8	-0.9	/	/
CN(C)c1ccc(C2CNC(c3ccc(Cl)c([N+](=O)[O-])c3)c3[nH]c4ccccc4c32)cc1 (configuration not stated)	4.0	3.2	-8.2	-9.3	3.5	1.0	/	/
O=C(NNc1c(Cl)cc(Cl)cc1Cl)c1n[nH]c(=O)c2ccccc12	16.8	-0.5	3.5	-11.5	-0.7	-2.0	/	/
COc1ccc(OC)c(-c2csc(NC(=O)Cc3ccc(F)cc3)n2)c1	2.5	9.8	-5.4	5.5	-3.4	8.6*	31.9*	15.7*
O=C(Nc1cccc(O)c1)c1cc(-c2ccc3c(c2)OCO3)on1	-2.3	-3.1	-0.7	-4.0	-0.2	3.0	/	/
Nc1ncc2c(n1)-c1cc(Cl)ccc1SC2	-1.9	10.4	-3.1	-2.6	-2.0	10.2*	7.2	7.9
CS/C(=C\[N+](=O)[O-])Nc1ccc(F)cc1	-10.2	11.9	1.3	-10.6	1.2	12.7*	6.7	3.0
Cc1c(C(=O)N/N=C/c2ccc(-c3ccccc3[N+](=O)[O-])o2)sc(N)c1C#N	2.2	-14.9	-6.2	15.1	-1.6	-5.8	/	/
COc1ccc(S(=O)(=O)N(C)C[C@H]2Oc3ccc(NS(=O)(=O)c4ccccc4)cc3CC(=O)N([C@H](C)CO)C[C@@H]2C)cc1	-0.8	14.8	-0.9	4.0	-1.9	13.4*	-4.6	-2.4
COc1ccc2c(C(F)(F)F)cc(=O)oc2c1C	-3.4	13.0	0.0	-2.7	0.3	9.8*	17.1	7.9
COc1ccccc1Nc1nc(-c2cccc([N+](=O)[O-])c2)nc2ccccc12	-0.4	-4.2	0.1	-26.3	-3.4	0.5	/	/
CN1CCS/C1=C/C=C1\SC(=S)N(CC(=O)O)C1=O	1.4	15.4	-94.6	-10.4	-1.4	8.9*	26.8*	13.1*
COc1ccc(C)cc1Nc1nc(N)c2cc(OC)c(OC)cc2n1	16.6	/	2.8	14.2	-0.2	/	/	/
Cc1c(C(=O)NCc2ccccc2)oc2ccc(S(=O)(=O)N3CCC4(CC3)OCCO4)cc12	-0.1	12.1	5.2	2.1	-4.2	9.6*	4.0	6.5
CCc1ccc(OCC2c3cc(OC)c(OC)cc3CCN2C(=S)NCCOC)cc1 (configuration not stated)	2.8	16.9	-1.1	-1.6	-7.7	10.1*	39.4*	21.1*
CC(C)(C)OC(=O)CNC(=O)c1nc[nH]c1C(=O)NCc1ccc(CNC(=O)OC(C)(C)C)cc1	1.2	18.4	1.5	-8.6	-0.1	4.3	/	/
O=C(N/N=C/c1cccnc1)C1CCCN(S(=O)(=O)c2ccccc2)C1 (configuration not stated)	1.0	6.0	1.2	-2.6	-0.4	9.2*	7.7	7.0
COc1ccc(Cl)cc1NC(=O)CN(C)C(=O)CSc1ccc2c(c1)OCCO2	-0.3	5.1	3.5	9.1	1.2	8.9*	25.0*	15.1*
O=C(N[C@H]1C/C=C\C[C@@H](CC(=O)N(CCO)Cc2ccccc2)C(=O)N[C@H](Cc2c[nH]c3ccccc23)COC1=O)OCC1c2ccccc2-c2ccccc21	-2.5	9.2	9.5	-13.3	-5.2	10.3*	21.0*	13.0*
SMILES	MPTP block	ADAM10 inh	MT1-MMP act inh	SKN-1 inh	GRIN3A LBD mod	ADAM17 inh	ADAM10 counter	ADAM17 confirm
COc1cc(NC(=O)COC(=O)Cc2ccc(-c3ccccc3)cc2)cc(OC)c1	3.6	16.6	3.1	-6.7	36.1*	10.8*	22.9*	11.8*
Cc1ccc(-c2nc(SCC(=O)Nc3cc(S(=O)(=O)N4CCCCC4)ccc3Cl)n[nH]2)cc1	1.1	19.1	-9.2	7.9	11.8*	14.3*	32.1*	13.9*
Cc1cccnc1NC(=O)c1ccc(Br)o1	0.1	-2.2	1.4	-3.1	-0.6	8.6*	-4.2	-0.1
OCOCCCn1c(C2CCCN2c2nc(-c3ccc(F)cc3)cs2)nc2cc(Cl)c(N3CCCCC3)cc21 (configuration not stated)	1.5	15.2	6.3	9.7	-0.6	10.0*	16.3	8.7*
Cn1c(N)c(N2CCCCC2)c(=O)n(CC(=O)Nc2cccc(C#N)c2)c1=O	-0.6	2.3	0.7	18.9	1.1	1.4	/	/
O=C(/C=C/NNC(=O)c1ccc(Br)cc1)c1ccccc1	4.8	8.4	-2.0	0.1	-1.7	0.2	/	/
CC(c1nnnn1C1CCCCC1)N(Cc1ccccc1)Cc1cccnc1 (configuration not stated)	0.1	18.0	0.5	-19.8	0.5	9.4*	4.1	1.6
CC1C(=O)N(Cc2cn(CCC3OCCO3)nn2)CCS(=O)(=O)N1Cc1ccc(-c2ccc(F)cc2)cc1 (configuration not stated)	2.0	-8.4	-7.6	9.9	/	10.0*	4.0	1.5
Cc1[nH]n(-c2ncc(-c3ccccc3)s2)c(=O)c1C(c1ccc(Br)cc1)C(C#N)C#N (configuration not stated)	38.2	14.7	17.0	-5.7	5.5	8.7*	14.3	12.4*
CCC1CN(C(=O)NCc2ccc(C)cc2)c2ccccc2O1 (configuration not stated)	-0.2	1.6	-8.9	4.0	0.5	-4.0	/	/
CCC(C)NC(=S)Nc1ccc(F)cc1 (configuration not stated)	4.0	7.2	3.4	-16.9	0.5	3.1	/	/
COc1cc(OC)cc(C(=O)N[C@H](C(=O)OCc2cc(=O)oc3cc(C)ccc23)C(C)C)c1	4.3	-7.2	-6.1	-5.2	-7.7	2.0	/	/
CCOc1ccc(NC(=O)c2ccc(CC)s2)c([N+](=O)[O-])c1	-0.1	-9.2	6.4	-4.7	-1.5	-7.8	/	/
CC(C)N1CCC1(C)C(=O)Nc1ccccc1OC(F)F (configuration not stated)	1.4	8.8	-3.8	0.6	/	9.9*	-6.5	2.8
O=C(N/N=C/C=C/c1cccc([N+](=O)[O-])c1)C(O)c1ccccc1 (configuration not stated)	0.8	0.8	2.3	5.8	-2.2	0.1	/	/
